Ec RNAP inh = blocks E. coli RNA polymerase transcription; P0A8V2; inhibition, %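 (tested at 10 µM)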; AID 559; hit rate 0.2% among 62,000; fluorescence transcription assay; in the data active means inhibition above about 20%;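 further: 0% = enzyme without compound and 100% = no enzyme blank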
Target sequence (P0A8V2 whole entry, looked up): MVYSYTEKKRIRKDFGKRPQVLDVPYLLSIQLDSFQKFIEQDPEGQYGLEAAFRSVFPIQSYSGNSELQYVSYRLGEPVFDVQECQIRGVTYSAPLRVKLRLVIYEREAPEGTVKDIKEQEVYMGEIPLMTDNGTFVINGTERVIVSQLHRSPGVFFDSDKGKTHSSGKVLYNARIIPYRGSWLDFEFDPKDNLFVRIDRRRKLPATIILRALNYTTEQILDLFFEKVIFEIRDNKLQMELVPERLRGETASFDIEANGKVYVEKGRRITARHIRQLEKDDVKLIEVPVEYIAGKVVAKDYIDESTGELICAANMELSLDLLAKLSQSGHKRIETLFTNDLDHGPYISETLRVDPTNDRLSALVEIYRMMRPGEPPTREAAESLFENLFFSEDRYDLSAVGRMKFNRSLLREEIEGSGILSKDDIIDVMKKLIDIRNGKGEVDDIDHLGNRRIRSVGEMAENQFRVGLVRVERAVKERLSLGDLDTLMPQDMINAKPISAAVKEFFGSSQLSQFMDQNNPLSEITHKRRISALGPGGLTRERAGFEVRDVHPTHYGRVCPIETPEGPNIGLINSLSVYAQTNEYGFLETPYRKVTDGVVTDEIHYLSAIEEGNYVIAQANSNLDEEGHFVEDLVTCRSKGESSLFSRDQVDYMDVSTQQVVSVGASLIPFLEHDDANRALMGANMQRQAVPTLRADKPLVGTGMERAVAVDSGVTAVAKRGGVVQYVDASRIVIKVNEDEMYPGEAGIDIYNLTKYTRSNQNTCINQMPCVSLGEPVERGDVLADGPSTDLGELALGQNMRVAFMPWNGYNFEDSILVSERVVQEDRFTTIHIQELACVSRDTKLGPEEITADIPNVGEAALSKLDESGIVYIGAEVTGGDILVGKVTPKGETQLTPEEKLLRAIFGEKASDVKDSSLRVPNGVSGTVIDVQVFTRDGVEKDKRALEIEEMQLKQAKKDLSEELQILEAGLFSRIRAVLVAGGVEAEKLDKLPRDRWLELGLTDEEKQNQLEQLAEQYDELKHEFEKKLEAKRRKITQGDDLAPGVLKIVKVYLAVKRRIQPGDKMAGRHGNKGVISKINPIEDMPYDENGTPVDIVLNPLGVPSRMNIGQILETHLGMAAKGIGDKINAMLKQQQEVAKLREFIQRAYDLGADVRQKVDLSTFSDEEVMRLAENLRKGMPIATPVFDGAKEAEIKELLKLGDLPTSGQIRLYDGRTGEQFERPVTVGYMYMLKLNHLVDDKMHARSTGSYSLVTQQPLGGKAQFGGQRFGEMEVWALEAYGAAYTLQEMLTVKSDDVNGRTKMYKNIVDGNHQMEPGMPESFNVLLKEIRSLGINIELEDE
5-HT1A blocker = 5-HT1a (human) receptor antagonism. P08908. CHO 5-HT1a Ga15 NFAT-bla reporter, antagonist mode. inhibition, % at 10 µM. hit rate 0.68% among 62,000;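 active means inhibition above the mean of all tested compounds plus 3 SD, cut at about 43% in these data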;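 further: receptor stimulated by 5-CT agonist at 100 nM near EC80; beta-lactamase reporter measured by ratiometric fluorescence of a cleavable substrate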
5HT1E antag = blocks the human 5-HT1E serotonin receptor; AID 571; inhibition, % at 6 µM; hit rate 0.99% among 65,000; P28566; CHO 5-HT1E Ga15 NFAT-bla reporter, FRET, antagonist;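 active means inhibition above a set limit, the mean inhibition across every tested compound plus 3 SD, cut at about 29% in these data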;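 further: signal is the 460 over 535 nm emission ratio of beta-lactamase substrate; 0% = agonist plus DMSO wells and 100% = wells without agonist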
HTR1E agonist = agonists of human 5-HT1E serotonin receptor | P28566 | activation, % at 6 µM | hit rate 0.69% among 65,000 | AID 574 | CHO 5-HT1E Ga15 NFAT-bla reporter, FRET; 0% DMSO wells, 100% control agonist wells;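 active means activation above a set limit, the screen-wide mean activation plus 3 SD, cut at about 8.5% in these data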;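 further: 100% = positive control agonist at 1 µM giving full maximal response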
5HT1a ag = 5-HT1a (human) receptor agonism. P08908. CHO 5-HT1a Ga15 NFAT-bla reporter, FRET ratio; 0% basal, 100% maximal reference agonist. activation, % at 10 µM. hit rate 0.56% among 65,000. AID 567;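 active means activation above the screen-wide mean activation plus 3 SD, cut at about 19% in these data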;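 further: 0% = DMSO wells and 100% = 5-CT at EC100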
S1P3 ag = S1P3 (human) receptor agonism | hit rate 0.1% among 60,000 | S1P3 NFAT-BLA reporter cells, FRET ratio; relative to 1 µM S1P, basal subtracted | Q99500 | activation, % at 4.5 µM;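 active means activation above the screen-wide mean plus 3 SD, cut at about 4.5% in these data, passing the limit was not always enough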
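Benchmarks: high control 1 µM S1P / System: stable CHO line with human S1P3, Gα16, NFAT-BLA reporter / Dosing: single compound concentration, 4.5 µM final / Timing: 4 h compound at 37 °C, 2 h substrate at RT / Measured by: FRET β-lactamase substrate fluorescence, excitation 405 nm, 460/535 nm emission ratio, background-subtracted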
Active calls of the source: *. An excerpt weighted towards active compounds, which were near 2.6% of everything screened.

Screening OCCN1CCN(CCCN2c3ccccc3Sc3ccc(C(F)(F)F)cc32)CC1 returned Ec RNAP inh 4.8, 5HT1E antag -18.3, HTR1E agonist -0.6, 5HT1a ag -0.5 and S1P3 ag -0.7.
`CC(C)Cc1nc2oc3c(NCc4cccnc4)ncnc3c2c2c1CCC2` gave Ec RNAP inh 12.8, 5-HT1A blocker -2.2, 5HT1E antag 35.2*, HTR1E agonist 2.0, 5HT1a ag 0.0 and S1P3 ag -0.3.
`CC(C)Cc1nc2oc3c(NCC4CCCO4)ncnc3c2c2c1CCC2` (centres undefined) gave Ec RNAP inh 3.6, 5-HT1A blocker -17.7, 5HT1E antag 13.8, HTR1E agonist 0.6, 5HT1a ag 0.5 and S1P3 ag -0.9.
For Cc1ccc(C(=O)OCc2cn3ccccc3n2)cc1 the results were Ec RNAP inh 5.3, 5-HT1A blocker 4.0, 5HT1E antag -5.0, HTR1E agonist -0.1, 5HT1a ag 100.6* and S1P3 ag -0.1.
COc1ccccc1C1N(c2ccc(Cl)cc2)C(=O)C2CCCN21 (centres undefined) was read as Ec RNAP inh -5.2, 5-HT1A blocker 3.3, 5HT1E antag 7.5, HTR1E agonist 15.0*, 5HT1a ag -0.4 and S1P3 ag 0.5.
For COc1cc(OC)c(-c2nn3c(C4CCCCC4)nnc3s2)cc1OC the results were Ec RNAP inh 9.6, 5-HT1A blocker -2.0, 5HT1E antag 32.8*, HTR1E agonist 1.0, 5HT1a ag 2.9 and S1P3 ag 0.3.
`Cc1ccc(Oc2ccc(S(=O)(=O)N3CCOCC3)cc2C(N)=O)c(-n2nc3ccccc3n2)c1` gave Ec RNAP inh 0.9, 5-HT1A blocker 17.6, 5HT1E antag 38.7*, HTR1E agonist -0.1, 5HT1a ag 2.3 and S1P3 ag -0.7.
`CCOC(=O)C1=C(N)n2c(s/c(=C\c3cccnc3)c2=O)=C(C#N)C1c1cccnc1` (centres undefined) gave Ec RNAP inh 4.2, 5-HT1A blocker -8.8, 5HT1E antag -7.5, HTR1E agonist 18.7*, 5HT1a ag -0.3 and S1P3 ag -1.6.
For O=C(NCc1ccco1)c1cc2ccc(O)cc2oc1=O the results were Ec RNAP inh -37.0, 5-HT1A blocker -236.6, 5HT1E antag -56.7, HTR1E agonist 37.6*, 5HT1a ag 189.2* and S1P3 ag 12.0*.
CC(=O)N1CCN=C1SCc1c(F)cccc1Cl was read as Ec RNAP inh 0.1, 5-HT1A blocker 11.7, 5HT1E antag 3.2, HTR1E agonist -0.3, 5HT1a ag -3.7 and S1P3 ag -0.8.
Screening O=C(CCCNS(=O)(=O)c1cccc2nsnc12)NC1CCCCC1 returned Ec RNAP inh 25.9*, 5-HT1A blocker -2.7, 5HT1E antag -3.1, HTR1E agonist 0.4, 5HT1a ag -4.3 and S1P3 ag -0.7.
Screening Nc1nonc1-c1noc(CCCOc2ccc(Cl)cc2Cl)n1 returned Ec RNAP inh -1.9, 5-HT1A blocker 5.0, 5HT1E antag 17.9, HTR1E agonist -0.9, 5HT1a ag -2.0 and S1P3 ag 0.2.
`CCCCCOc1ccc(N2C(=O)CC(N(O)c3ccccc3)C2=O)cc1` (centres undefined) gave Ec RNAP inh -8.4, 5-HT1A blocker -0.8, 5HT1E antag 5.3, HTR1E agonist -0.5, 5HT1a ag -0.7 and S1P3 ag -1.3.
`CSc1ccccc1NC(=O)c1cccnc1` gave Ec RNAP inh 2.5, 5-HT1A blocker -12.2, 5HT1E antag -2.9, HTR1E agonist 48.1*, 5HT1a ag -0.6 and S1P3 ag 0.9.
CC(=O)Oc1ccc(N2C(=O)C3C(C2=O)C2(C)C=CC3(C)O2)cc1 (centres undefined) was read as Ec RNAP inh 3.8, 5-HT1A blocker 84.7*, 5HT1E antag 63.8*, HTR1E agonist -0.5, 5HT1a ag -6.4 and S1P3 ag -1.4.
For CCN1C(=O)c2cccc3c(NS(=O)(=O)c4ccc(NC(C)=O)cc4)ccc1c23 the results were Ec RNAP inh 2.0, 5-HT1A blocker -0.4, 5HT1E antag 2.7, HTR1E agonist -0.1, 5HT1a ag 0.2 and S1P3 ag -0.5.
CCN(CC)c1ccc(NC(=O)c2cc(OC)cc(OC)c2)c(C)c1 was read as Ec RNAP inh 1.1, 5-HT1A blocker 52.0*, 5HT1E antag 42.1*, HTR1E agonist -1.1, 5HT1a ag -1.7 and S1P3 ag -0.8.
For O=C(Nc1ccc2oc(-c3ccccc3Cl)nc2c1)c1ncn[nH]1 the results were Ec RNAP inh -4.2, 5-HT1A blocker -3.3, 5HT1E antag -3.4, HTR1E agonist -1.1, 5HT1a ag 0.0 and S1P3 ag -0.5.
Screening O=C1O/C(=C\C(=O)N2CCOCC2)c2ccccc21 returned Ec RNAP inh 6.1, 5-HT1A blocker -5.6, 5HT1E antag 2.5, HTR1E agonist 0.6, 5HT1a ag -0.8 and S1P3 ag -1.6.
`CCCNC(=O)c1ccc2c(c1)ncn2-c1ccccc1OC` gave 5-HT1A blocker 17.1, 5HT1E antag 1.4, HTR1E agonist 0.8, 5HT1a ag -2.8 and S1P3 ag -0.1.
For CC(=O)Nc1sc2c(c1C#N)CCCCC2 the results were Ec RNAP inh 21.8*, 5-HT1A blocker -3.7, 5HT1E antag -12.1, HTR1E agonist -0.3, 5HT1a ag -2.5 and S1P3 ag -0.7.
Screening O=c1cc(CN2CCN(c3ccccc3)CC2)c2cc(O)c(-c3ccccc3)cc2o1 returned Ec RNAP inh 6.5, 5-HT1A blocker 2.1, 5HT1E antag -5.2, HTR1E agonist 0.2, 5HT1a ag 0.1 and S1P3 ag -1.1.
Screening O=C(c1ccccc1)N1CCN(CC2CC=CCC2)CC1 (centres undefined) returned Ec RNAP inh 1.1, 5-HT1A blocker -9.7, 5HT1E antag 1.5, HTR1E agonist 9.2*, 5HT1a ag -0.3 and S1P3 ag 1.2.
COc1ccccc1N1CCN(c2nc(-c3ccccc3)cc(C(F)(F)F)n2)CC1 was read as Ec RNAP inh 9.5, 5-HT1A blocker 2.0, 5HT1E antag -5.8, HTR1E agonist -1.1 and 5HT1a ag -2.9.
`COc1cccc(-c2nnc3sc(C4CCCCC4)nn23)c1` gave Ec RNAP inh 5.9, 5HT1E antag 25.0, HTR1E agonist -1.2, 5HT1a ag 1.6 and S1P3 ag -0.9.
For Cc1cccn2c(=O)c3cc(C(=O)N4c5ccccc5CC4C)n(C)c3nc12 (centres undefined) the results were Ec RNAP inh 1.9, 5-HT1A blocker 0.7, 5HT1E antag 4.8, HTR1E agonist 0.1, 5HT1a ag -1.3 and S1P3 ag 0.7.
For Cc1ccc(C)c(OCc2nnc(NC(=O)c3ccco3)s2)c1 the results were Ec RNAP inh 9.0, 5HT1E antag 4.7, HTR1E agonist -0.2, 5HT1a ag -0.9 and S1P3 ag -2.0.
Screening O=S(CCc1ccncc1)Cc1ccccc1 (centres undefined) returned Ec RNAP inh 11.2, 5HT1E antag 5.9, HTR1E agonist 0.2, 5HT1a ag 39.9* and S1P3 ag 2.9.
`CCCCOc1ccc(N2C(=O)CC(N(O)c3ccccc3)C2=O)cc1` (centres undefined) gave Ec RNAP inh 2.3, 5-HT1A blocker 9.4, 5HT1E antag 34.4*, HTR1E agonist 1.4, 5HT1a ag 0.1 and S1P3 ag -1.5.
